One test relates to Bacillus subtilis. The test can be described thus: Antibacterial activity against Bacillus subtilis ATCC 6633 after 18 hrs by microdilution method. In kind it is functional. The settings on record: ATCC 6633, 18 h. A general note: Broth dilution looks for growth in wells or tubes with falling amounts of substance.
Test [1] concerns the target T1, 11-beta-hydroxysteroid dehydrogenase 1 (Homo sapiens, UniProt P28845). The test can be described thus: Inhibition of human 11beta-HSD1 expressed in HEK293 cells assessed as [3H]cortisol by scintillation proximity assay. It is filed as cell-based. Put shortly: (§1)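 IC50 by scintillation proximity assay. Enzyme source was microsomes from HEK293 cells stably transfected with human or murine 11β-HSD1. Microsomes were incubated with NADPH and [3H]-cortisone. Product [3H]-cortisol was captured by a monoclonal antibody coupled to protein A-coated SPA beads. Glycyrrhetinic acid served as positive control.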
Target sequence in this assay (P28845 whole entry): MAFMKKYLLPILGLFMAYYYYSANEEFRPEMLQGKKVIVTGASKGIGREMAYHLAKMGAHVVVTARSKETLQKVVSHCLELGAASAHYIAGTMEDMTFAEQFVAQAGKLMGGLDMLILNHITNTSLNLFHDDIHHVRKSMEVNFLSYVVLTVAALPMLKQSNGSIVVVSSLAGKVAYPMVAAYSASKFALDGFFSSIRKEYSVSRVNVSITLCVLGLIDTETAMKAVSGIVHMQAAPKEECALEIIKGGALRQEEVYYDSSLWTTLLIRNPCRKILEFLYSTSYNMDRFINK
For orientation: In a scintillation proximity assay essentially only radioactivity close to the scintillant gives light.

The test system of another test is Staphylococcus aureus. The test can be described thus: Antibacterial activity against Staphylococcus aureus ATCC 25923 after 18 hrs by microdilution method. The settings on record: ATCC 25923, 18 h. It is filed as functional.
Test [2] has as its target 11-beta-hydroxysteroid dehydrogenase 1 (Mus musculus, UniProt P50172). The test can be described thus: Inhibition of mouse 11beta-HSD1 expressed in HEK293 cells assessed as [3H]cortisol by scintillation proximity assay. It is filed as cell-based. Put shortly:
as §1

The target of test [3] is 11-beta-hydroxysteroid dehydrogenase 1 (Mus musculus) (UniProt P50172). The test can be described thus: Inhibition of mouse 11beta-HSD1 expressed in HEK293 cells assessed as [3H]cortisol at 10 uM by scintillation proximity assay. It is filed as cell-based. The essentials:
(§2)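 Single-concentration screen at 10 μM by scintillation proximity assay, read as % inhibition. Microsomes were incubated with NADPH and [3H]-cortisone. The [3H]-cortisol formed was captured by a monoclonal antibody on protein A-coated SPA beads. Glycyrrhetinic acid served as positive control.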

Another test deals with Micrococcus luteus. The test can be described thus: Antibacterial activity against Micrococcus luteus ATCC 9341 after 18 hrs by microdilution method. The settings on record: ATCC 9341, 18 h. It is filed as functional.
Test [4] deals with T1, 11-beta-hydroxysteroid dehydrogenase 1. The test can be described thus: Inhibition of human 11beta-HSD1 expressed in HEK293 cells assessed as [3H]cortisol at 10 uM by scintillation proximity assay. It is filed as cell-based. The essentials: as §2
Target sequence in this assay (P28845 whole entry, looked up): as the sequence (P28845 whole entry) above
For test [5], the system named is Staphylococcus epidermidis. The test can be described thus: Antibacterial activity against Staphylococcus epidermidis ATCC 12228 after 18 hrs by microdilution method. Conditions: ATCC 12228, 18 h. It is filed as functional.

Broadly, the MIC is the least concentration at which growth counts as inhibited. The low end stands for greater potency, the high end for weaker potency. Broadly, the IC50 is the concentration that gives 50% inhibition. In general, inhibition refers to the percentage by which the read-out fell short of the control.

Converted amounts (≈) assume the structure as drawn.

Chain of 11-beta-hydroxysteroid dehydrogenase 1 (Mus musculus, UniProt P50172) (P50172 whole entry): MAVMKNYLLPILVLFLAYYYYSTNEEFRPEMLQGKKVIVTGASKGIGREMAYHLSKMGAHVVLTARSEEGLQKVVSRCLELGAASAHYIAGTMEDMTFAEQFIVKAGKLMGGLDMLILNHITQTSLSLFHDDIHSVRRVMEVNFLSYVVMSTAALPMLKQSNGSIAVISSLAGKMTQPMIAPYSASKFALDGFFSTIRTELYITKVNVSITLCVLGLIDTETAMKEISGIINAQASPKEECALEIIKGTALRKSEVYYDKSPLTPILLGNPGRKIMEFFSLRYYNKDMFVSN
Chain of 11-beta-hydroxysteroid dehydrogenase 1 (Mus musculus) (P50172 whole entry, looked up): as the sequence (P50172 whole entry) above

`C=C(C)[C@H](O)CC[C@@H](CO)[C@H]1CC[C@@]2(C)[C@@H]3CC[C@@H](C(=C)C)[C@@]4(CCC(=O)O)C[C@@]34CC[C@]12C`: the MIC turned out to be 6.3 µg/mL (≈ 13.3 µM) against Bacillus subtilis, 25 µg/mL (≈ 52.9 µM) against Staphylococcus aureus, 12.5 µg/mL (≈ 26.4 µM) in the test with Micrococcus luteus and 25 µg/mL (≈ 52.9 µM) in test [5]. Besides, the values for the IC50 in test [1] and in test [2] were 1400 nM and 990 nM, respectively. Moreover, the inhibition in test [3] and in test [4] was more than 60% in each case.

As to `C=C(C)[C@@H]1CC[C@@H]2[C@]3(CC[C@]4(C)[C@@H]([C@@H](C/C=C/C(C)(C)O)COC(C)=O)CC[C@@]24C)C[C@]13CCC(=O)O`, the MIC was 6.3 µg/mL (≈ 12.2 µM) against Bacillus subtilis, 25 µg/mL (≈ 48.6 µM) in the test on Staphylococcus aureus, 6.3 µg/mL (≈ 12.2 µM) with Micrococcus luteus and 12.5 µg/mL (≈ 24.3 µM) in test [5]. Further, the IC50 was determined as 2300 nM in test [1] and 740 nM in test [2]. The inhibition in test [3] and in test [4] was more than 60% throughout.

With `C=C(C)[C@H](O)CC[C@@H](COC(C)=O)[C@H]1CC[C@@]2(C)[C@@H]3CC[C@@H](C(=C)C)[C@@]4(CCC(=O)O)C[C@@]34CC[C@]12C`, the MIC was 12.5 µg/mL (≈ 24.3 µM) in the test on Bacillus subtilis, more than 50 µg/mL against Staphylococcus aureus, 12.5 µg/mL (≈ 24.3 µM) in the test with Micrococcus luteus and 25 µg/mL (≈ 48.6 µM) in test [5].

Regarding `C=C(C)[C@@H]1CC[C@@H]2[C@]3(CC[C@]4(C)[C@@H]([C@H](C)C/C=C/C(C)(C)O)CC[C@@]24C)C[C@]13CCC(=O)O`, the minimal inhibitory concentration (MIC) against Bacillus subtilis is 3.1 µg/mL (≈ 6.79 µM); with Staphylococcus aureus it was more than 50 µg/mL; in the test with Micrococcus luteus, 6.3 µg/mL (≈ 13.8 µM); in test [5], more than 50 µg/mL.

For the compound `C=C(C)[C@@H]1CC[C@@H]2[C@]3(CC[C@]4(C)[C@@H]([C@H]5CC[C@@H](C(C)(C)O)OC5)CC[C@@]24C)C[C@]13CCC(=O)O`, the MIC (in the test with Bacillus subtilis; with Staphylococcus aureus; against Micrococcus luteus; in test [5]) was more than 50 µg/mL throughout.

As for `CC1COc2c(N3CCN(C)CC3)c(F)cc3c(=O)c(C(=O)O)cn1c23` (stereo not given) [OFLOXACIN], the MIC stood at 0.013 µg/mL (≈ 0.036 µM) against Bacillus subtilis, 0.2 µg/mL (≈ 0.553 µM) with Staphylococcus aureus, 1.6 µg/mL (≈ 4.43 µM) in the test on Micrococcus luteus and 0.2 µg/mL (≈ 0.553 µM) in test [5].

In the case of `C=C(C)[C@@H]1CC[C@@H]2[C@]3(CC[C@]4(C)[C@@H]([C@@H](CCC(=O)O)COC(C)=O)CC[C@@]24C)C[C@]13CCC(=O)O`, in test [1], the IC50 amounted to 1900 nM. Moreover, the inhibition in test [3] and in test [4] was more than 60% in each case.

With `C=C(C)[C@@H]1CC[C@@H]2[C@]3(CC[C@]4(C)[C@@H]([C@H]5CC[C@H](C(C)(C)O)OC5)CC[C@@]24C)C[C@]13CCC(=O)O`, the MIC against Bacillus subtilis was found to be 6.3 µg/mL (≈ 13.3 µM); with Staphylococcus aureus it was 25 µg/mL (≈ 52.9 µM); with Micrococcus luteus, 3.1 µg/mL (≈ 6.56 µM); in test [5], 12.5 µg/mL (≈ 26.4 µM). In addition, the figures for the IC50 in test [1] and in test [2] were 1900 nM and 240 nM, respectively. Further, the inhibition in test [3] and in test [4] was more than 60% each time.

As for `C=C(C)[C@@H]1CC[C@@H]2[C@]3(CC[C@]4(C)[C@@H]([C@H](C)CC[C@H](O)C(C)(C)O)CC[C@@]24C)C[C@]13CCC(=O)O`, the minimum inhibitory concentration (MIC) against Bacillus subtilis is 50 µg/mL (≈ 105 µM); in the test with Staphylococcus aureus, more than 50 µg/mL; against Micrococcus luteus, 50 µg/mL (≈ 105 µM); in test [5] it was more than 50 µg/mL.

Take `C=C(C)C(=O)CC[C@@H](COC(C)=O)[C@H]1CC[C@@]2(C)[C@@H]3CC[C@@H](C(=C)C)[C@@]4(CCC(=O)O)C[C@@]34CC[C@]12C`: the MIC in the test on Bacillus subtilis is 25 µg/mL (≈ 48.8 µM); in the test with Staphylococcus aureus, more than 50 µg/mL; in the test with Micrococcus luteus, more than 50 µg/mL; in test [5], more than 50 µg/mL.

On to `C=C(C)[C@@H](O)CC[C@@H](COC(C)=O)[C@H]1CC[C@@]2(C)[C@@H]3CC[C@@H](C(=C)C)[C@@]4(CCC(=O)O)C[C@@]34CC[C@]12C`, for which the MIC in the test with Bacillus subtilis is 12.5 µg/mL (≈ 24.3 µM); against Staphylococcus aureus, more than 50 µg/mL; against Micrococcus luteus, 12.5 µg/mL (≈ 24.3 µM); in test [5], 25 µg/mL (≈ 48.6 µM).

The record behind these values is ChEMBL document CHEMBL3351840, “Lithocarpic Acids A-N, 3,4-seco-Cycloartane Derivatives from the Cupules of Lithocarpus polystachyus” (J Nat Prod, 2014).
